Assay outcomes as filed in PubChem BioAssay.
A selection: hits, their analogues and other compounds. The true share with any hit is near 9.6%.
APP transl inh: inhibitors of APP translation via 5'UTR reporter, primary screen, APP 5'UTR luciferase, SH-SY5Y cells | SH-SY5Y APP 5'UTR-luciferase reporter, luminescence | inhibition, % at 2 µM | actives 0.82% (n = 190,000) | AID 1285, 2008;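 active means inhibition above a set limit, derived from the sample mean plus 3 SD, cut at about 45% in these data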
MT stabilize HCS: microtubule stabilizers in HeLa cells, primary screen, imaging, high-content imaging; HeLa tubulin immunostaining HCS, 24 h; share of cells brighter than vehicle mean+2SD; % tubulin-high responders, % at 10 µM; actives 0.83% (n = 200,000); AID 2205, 2009;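 active means plate Z-score above 3 for both tubulin-high and condensed-nucleus cell shares, with cell loss under 80%, at 10 µM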;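 further: anti alpha tubulin signal scored within the nucleus-defined area of each cell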
L major viab: Leishmania major promastigote growth inhibition, primary screen; actives 9% (n = 200,000); inhibition, % at 10 µM; Leishmania major promastigotes, resazurin fluorescence viability; AID 1063, 2008; in the data active means inhibition above about 50%;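 further: promastigotes grown with compound for 44 hours at 28 °C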
b-catenin transl: modulators of beta-catenin nuclear translocation, primary screen, imaging, HeLa cells, immunofluorescence, high-content; nuclear translocation activity, % at 5 µM; actives 0.3% (n = 190,000); AID 1665, 2009;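 active means nuclear translocation activity above 50% at 5 µM, with a well cell count of 50 or more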;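 further: per-cell ratio of nuclear to cytoplasmic median beta-catenin stain intensity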
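System: Human HeLa cells, endogenous beta-catenin | Compound dosing: 5 µM primary, 0.02–20 µM confirmation | Timing: 24 h compound exposure at 37°C, 5% CO2 | Measured by: Fluorescence imaging of beta-catenin antibody stain plus DAPI | Read-out basis: % activation of per-cell nuclear versus cytoplasmic median beta-catenin signal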
BaF3 parental: parental Ba/F3 cell viability inhibition, counter-screen for JAK2V617F inhibitor project, murine pro-B, CellTiter-Glo luminescence; actives 1.1% (n = 220,000); inhibition, % at 5.6 µM; CellTiter-Glo ATP luminescence;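 active means inhibition above a per-campaign cutoff, the mean inhibition of all tested compounds plus 3 SD, cut at about 27% in these data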
Ba/F3 V617F tox: reduced viability of JAK2V617F-dependent Ba/F3 cells, primary screen, JAK2V617F inhibitor project, cell-based, Ba/F3 EpoR-JAK2V617F, luminescence; actives 1.1% (n = 220,000); inhibition, % at 5.6 µM; ATP luminescence;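 active means inhibition above the campaign mean plus 3 SD over all tested compounds, cut at about 24% in these data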;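 further: cytokine-independent growth of Ba/F3 cells driven by EpoR plus mutant JAK2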
Large screens that a line does not name were inactive.

CCOC(=O)c1c(NC(=O)COC)sc(C)c1C	none
O=C(Nc1ccc(Cl)cc1)N1N=CCC1c1ccccc1 (centres undefined)	none (no result: APP transl inh, MT stabilize HCS, L major viab)
O=C(COC(=O)c1ccc([N+](=O)[O-])s1)NC(c1ccccc1)c1ccccc1	L major viab 67
O=C(COc1cccc2ccccc12)NNC(=O)CSCCO	L major viab 57
COc1ccccc1NC(=O)c1cccc(NC(=O)c2ccco2)c1	L major viab 87.9 (no result: b-catenin transl)
Cc1ccc(NC(=O)c2ccco2)c(NC(=O)c2cccs2)c1	L major viab 72.3
O=[N+]([O-])c1ccc(Nc2nc(N/N=C\c3ccc4c(c3)OCO4)nc(N3CCCCC3)n2)cc1	L major viab 100 (no result: b-catenin transl)
CCn1nc(C)c(CN2CCCC(CO)(Cc3ccccc3)C2)c1C (centres undefined)	L major viab 61
O=C(O)CCC(=O)Nc1ccccc1C(=O)NCc1ccccc1	L major viab 51
O=c1c2c([nH]c3ccccc13)C(=C1CCCC1)CC2	none
CCc1nc(SCC(=O)Nc2cc(C)on2)c2c(C)c(C)sc2n1	none
CCSC1=NC(C)(C)C=C(C)N1	none
COC(=O)c1ccccc1NC(=O)c1cccc(COc2ccccc2Cl)c1	MT stabilize HCS 46, b-catenin transl 123
CC(=O)Nc1cccc(NC(=O)C2CCCN2C(=O)Nc2ccccc2C)c1 (centres undefined)	none
CC(C)C(OC(=O)c1oc2ccccc2c1CSC1CCCCC1)C(=O)NC(N)=O (centres undefined)	none
Cc1ccccc1CN1CCc2c(OCC(=O)N3CCCc4ccccc43)cccc2C1=O	L major viab 96
OC(COc1ccccc1)CN1CCOCC1 (centres undefined)	none
COCCn1c(SCc2ccc(OC)c(F)c2)nc2ccccc2c1=O	L major viab 99.8
CC1(C)CC(=O)C2=C(C1)N(CCN1CCOCC1)C1=C(C(=O)CC(C)(C)C1)C2c1cccc(Cl)c1	L major viab 61
Cc1cc(C(=O)Nc2nc3ccc(Cl)cc3s2)nn1C	none (no result: APP transl inh, MT stabilize HCS, L major viab)
O=C(NNc1ccccc1C(F)(F)F)c1sccc1Br	none (no result: APP transl inh, MT stabilize HCS, L major viab)
CC(=O)/C(=N\Nc1ccc(C)cc1)Sc1nncn1C	none
COc1cccc(CN2CCC(C(=O)N3CCN(c4ccccc4F)CC3)CC2)c1OC	none
O=S(Cc1ccccc1)CC(O)(c1ccc(Cl)cc1)c1ccc(Cl)cc1 (centres undefined)	none
OC(COc1ccc(CNCCc2ccccc2F)cc1)CN1CCCCC1 (centres undefined)	L major viab 78
CCCCOC(=O)c1ccc(NC(=O)CSc2nncn2C)cc1	none
CC(NCCOCCOc1ccccc1)c1ccccc1 (centres undefined)	none
COCCn1cnc2cc(C)c(C)cc21	BaF3 parental 43.6
O=c1cc(-c2ccccc2[N+](=O)[O-])oc2ccccc12	MT stabilize HCS 12.4
O=C(Nc1ccc(Cc2ccncc2)cc1)c1ccc(S(=O)(=O)N2CCOCC2)cc1	L major viab 99.1
COc1ccc(Cn2c(/C=C/c3ccccc3)nc3ccccc32)cc1	none (no result: APP transl inh, b-catenin transl)
O=C(Cn1nc(C(F)(F)F)c2c1CCCC2)Nc1ccc2c(c1)OCO2	none
CCc1cccc(Nc2c([N+](=O)[O-])cc(C(=O)N3CC(=O)Nc4ccccc43)cc2[N+](=O)[O-])c1	L major viab 79 (no result: b-catenin transl)
CC(C)N1C(=O)/C(=C/c2nc3ccccc3c(=O)n2-c2ccccc2)c2ccccc21	L major viab 100.1
COc1cc(CNCCc2ccc(F)cc2)ccc1OCc1ccc(Cl)nc1	L major viab 100 (no result: b-catenin transl)
CC(C)(C)c1ccc(NC(=O)COC(=O)c2ccc([N+](=O)[O-])s2)cc1	L major viab 58
CC1CCCN(CCOCCOc2ccc(Cl)cc2Br)C1 (centres undefined)	L major viab 98
CCOC(=O)N1CCN(C(=O)c2ccc(CSc3ccc(Cl)cc3)cc2)CC1	none
Cc1cc(NC(=O)CSc2ccc(-c3ccc(F)cc3)nn2)no1	none
Cc1ccc(C(C)C)c(OCCCN2CC(C)OC(C)C2)c1 (centres undefined)	L major viab 97 (no result: b-catenin transl)
COc1ccc(CN=C2NC(=O)CC(C(=O)Nc3ccccc3C)S2)cc1 (centres undefined)	none
CCCOCc1ccc(O)c2ncccc12	none (no result: APP transl inh, MT stabilize HCS, L major viab)
Cc1onc(-c2ccccc2)c1C(=O)N/N=C/c1cc2c(cc1Cl)OCO2	L major viab 100
Cc1ccc(NC(=S)NCCCN2CCOCC2)cc1	L major viab 78
Cc1ccc(S(=O)(=O)c2cc3ccccc3oc2=Nc2ccc3c(c2)OCCO3)cc1	L major viab 98 (no result: b-catenin transl)
O=C(Nc1ccc(F)cc1)NC1(C(=O)NCc2ccc3c(c2)OCO3)CCCCC1	L major viab 91.1
O=C(COC(=O)CCc1c[nH]c2ccccc12)NCc1ccc2c(c1)OCO2	none
COc1cc(NC(=S)Nc2ccccn2)cc(OC)c1	none
O=C(COC(=O)c1cccc(NC(=O)c2ccco2)c1)c1ccc(Br)cc1	L major viab 98.7
CCNC(=S)N/N=C/c1cc(C)n(-c2ccc(Cl)cc2)c1C	none
c1ccc(-c2csc3ncnc(N4CCc5ccccc5C4)c23)cc1	L major viab 89.3
CC12COC3(C(=O)Nc4ccc(F)cc4)CC1CCC32C (centres undefined)	none
CCCCNC(=O)N1CCN(Cc2cccc(F)c2)CC1	none
Cc1ccccc1NC(=O)CCC(=O)OCCCC(F)(F)C(F)(F)F	none
Cc1[nH]n(-c2ccc([N+](=O)[O-])cc2)c(=O)c1N=Nc1nc2ccccc2s1	none (no result: b-catenin transl)
CC1Cc2ccccc2N1C(=O)COc1ccc2c(c1)OCO2 (centres undefined)	none
O=C(NC(C(=O)N/N=C/c1ccccn1)c1n[nH]c(=O)c2ccccc12)c1ccccc1 (centres undefined)	none (no result: APP transl inh, MT stabilize HCS, L major viab)
O=C(N/N=C/c1cccc([N+](=O)[O-])c1)C1CC(=O)N(c2ccc(Cl)cc2)C1 (centres undefined)	L major viab 95.0
CCc1nc(SCC(=O)NCCc2ccccc2)c2c(=O)n(C)c(=O)n(C)c2n1	none (no result: APP transl inh, MT stabilize HCS, L major viab)
CC(C)CC(NC(=O)C(COCc1ccccc1)NC(=O)OC(C)(C)C)C(=O)NN (centres undefined)	none
COC(=O)c1ccc(Oc2nc(Nc3ccc(C)c(C)c3)nc(N(C)C)n2)cc1	L major viab 73.7
Cc1nc(Cl)c(C(=O)NC(C)(C)C)c(C)c1Cl	none
Cc1ccnc(NC(=O)C2CCN(S(=O)(=O)c3cccc4nonc34)CC2)c1	L major viab 99
